Screening data from PubChem.
The list is not random: actives were taken first. Their share in the collection is about 4.1%.
hERG rescue = hERG rescue from dofetilide block, primary screen, cell-based, CHO-hERG, FluxOR thallium flux, dofetilide IC70. 310,000 tested, 0.51% active. Voltage-gated inwardly rectifying potassium channel KCNH2 (Homo sapiens), Q12809. activation (rescue from dofetilide block), less the hit threshold, % at 10 µM. dofetilide IC70 present;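 active = activation above the mean of controls blocked by dofetilide plus 5 SD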;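 also: thallium influx through hERG after potassium depolarization seen as dye fluorescence rise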
Target sequence (Q12809 whole entry, looked up): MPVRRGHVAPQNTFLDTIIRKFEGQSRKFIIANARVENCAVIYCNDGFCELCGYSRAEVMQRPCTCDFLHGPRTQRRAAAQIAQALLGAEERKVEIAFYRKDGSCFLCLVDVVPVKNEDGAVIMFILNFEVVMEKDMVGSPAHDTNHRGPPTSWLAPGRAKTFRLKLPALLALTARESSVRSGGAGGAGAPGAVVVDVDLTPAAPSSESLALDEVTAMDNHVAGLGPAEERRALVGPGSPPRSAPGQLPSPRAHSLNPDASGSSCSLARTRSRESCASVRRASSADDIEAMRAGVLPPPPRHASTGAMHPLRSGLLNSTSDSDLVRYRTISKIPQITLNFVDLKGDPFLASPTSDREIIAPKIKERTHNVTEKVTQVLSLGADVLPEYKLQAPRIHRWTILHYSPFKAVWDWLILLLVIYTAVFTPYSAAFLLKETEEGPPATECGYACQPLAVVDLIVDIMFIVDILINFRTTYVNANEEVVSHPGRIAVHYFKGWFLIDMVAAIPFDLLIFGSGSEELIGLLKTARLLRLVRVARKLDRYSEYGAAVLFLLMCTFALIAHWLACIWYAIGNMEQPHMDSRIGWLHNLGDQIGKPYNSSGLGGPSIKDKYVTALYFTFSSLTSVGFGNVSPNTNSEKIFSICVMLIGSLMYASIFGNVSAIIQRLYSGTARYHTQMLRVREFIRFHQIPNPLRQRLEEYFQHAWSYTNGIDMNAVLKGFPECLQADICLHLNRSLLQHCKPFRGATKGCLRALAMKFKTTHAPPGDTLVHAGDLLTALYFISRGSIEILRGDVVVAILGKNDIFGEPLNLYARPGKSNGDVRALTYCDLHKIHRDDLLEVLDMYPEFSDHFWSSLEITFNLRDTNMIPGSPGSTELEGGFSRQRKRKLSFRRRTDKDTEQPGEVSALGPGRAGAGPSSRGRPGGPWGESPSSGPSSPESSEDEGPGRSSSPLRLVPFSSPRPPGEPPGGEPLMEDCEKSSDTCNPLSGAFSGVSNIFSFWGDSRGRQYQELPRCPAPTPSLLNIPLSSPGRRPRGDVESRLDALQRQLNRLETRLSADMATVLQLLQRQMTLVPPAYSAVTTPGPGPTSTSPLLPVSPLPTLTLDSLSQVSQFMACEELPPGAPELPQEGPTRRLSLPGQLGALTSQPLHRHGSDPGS
KCNQ1 act = potentiators or activators of KCNQ1 channel, primary screen, cell-based, thallium flux, high-throughput. CHO-K1 KCNQ1, thallium flux FluxOR fluorescence; stronger effect = higher value. Potassium voltage-gated channel subfamily KQT member 1 (Homo sapiens), P51787. B-score at 10 µM. 310,000 tested, 0.35% active;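 active = fluorescence ratio B-score, a plate-corrected score, at least three library SD, with initial intensity B-score within 5 SD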
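Test system: CHO-K1 cells stably expressing KCNQ1 / Medium: assay buffer / Also added: depolarizing K+/Tl+ stimulus, K2SO4 and Tl2SO4 each 12.5 mM in 5x stock / Incubation: 90 min dye loading and 20 min compound exposure, both at room temperature / Signal: thallium influx via FluxOR fluorescence, kinetic imaging / Evaluation: B score of baseline-normalized fluorescence ratio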
KCNK3 inh = human KCNK3 channel inhibitors, primary screen, CHO cells, FluxOR thallium flux, B-score | B-score at 10 µM | FluxOR fluorescence; stronger effect = lower value | Potassium channel subfamily K member 3 (Homo sapiens), O14649 | 340,000 tested, 0.84% active;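 active = B-score under library mean minus 4 SD, starting fluorescence ratio at most library mean plus 5 SD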;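 also: more negative B-score means stronger inhibition of thallium flux through KCNK3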
KCC2 mod = KCC2 cotransporter modulators, thallium flux, primary screen, cell-based, HEK293 KCC2, FluoZin-2 fluorescence, MLSMR; AID 1456, 2008; Solute carrier family 12 member 5 (Homo sapiens), Q9H2X9; KCC2 cells, thallium flux FluoZin-2 fluorescence; 190,000 tested, 2.2% active; B-score of Tl+ flux slope (higher = more flux/activation; lower = inhibition) at 10 µM;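 active = thallium flux slope and its plate-corrected score both differing from the plate sample mean at a set confidence after two filtering rounds, in either direction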;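 also: slope of fluorescence scaled to starting intensity during 10 to 20 s after thallium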
KCNQ1 inh = inhibitors of human KCNQ1 channel, primary screen, cell-based, thallium flux, high-throughput; CHO-K1 KCNQ1, FluxOR thallium flux fluorescence; stronger effect = higher value; B-score at 10 µM; Potassium voltage-gated channel subfamily KQT member 1 (Homo sapiens), P51787; 310,000 tested, 1.3% active;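 active = compounds whose thallium flux B-score, printed positive for inhibition, exceeds three library SD while starting fluorescence stays within three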;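 also: channel opened by potassium depolarization with thallium stimulus after 20 min compound exposure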
KCNK9 inh = KCNK9 potassium channel inhibitors, primary screen, HEK293 cells, thallium flux; AID 488922, 2010; FluxOR thallium flux fluorescence; stronger effect = lower value; B-score at 10 µM; 310,000 tested, 1.2% active; Potassium channel subfamily K member 9 (Homo sapiens), Q9NPC2;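 active = ratio B-score over 3 SD below the library mean, with starting fluorescence within 5 SD of its mean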;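 also: negative B-score means less thallium flux so channel inhibition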
KCC2 secondary = KCC2 modulators in sodium-free buffer, confirmation, cell-based, HEK293 KCC2, thallium flux, secondary assay | shares compounds with KCC2 mod | FluoZin2 fluorescence; stronger effect = higher value | normalised thallium flux (F/F0 slope) at 10 µM | 3,700 tested, 15% active | AID 1713, 2009;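 active = thallium flux slope above the same plate's solvent-only control mean plus 3 SD; inconclusive = the two replicate wells disagree; inactive = no significant difference from solvent-only control wells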
KCC2 bumet counter = thallium flux persisting under bumetanide in KCC2 cells, confirmation, counter-screen for KCC2 modulator project, cell-based, HEK293 KCC2, FluoZin2, secondary assay 3; 3,700 tested, 49% active; normalized thallium flux at 10 µM; AID 1714, 2009; HEK293-KCC2 + bumetanide/ouabain; stronger effect = higher value; shares compounds with KCC2 mod;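 active = thallium entry rate above the same plate's blocked-transporter control wells by more than 3 SD; inconclusive = the two repeat wells disagree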;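 also: raw slope of fluorescence over initial fluorescence between 10 and 20 s after thallium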
KCC2 secondary2 = KCC2 modulators without ouabain present, confirmation, cell-based, HEK293 KCC2, thallium flux, FluoZin2, secondary assay 2. thallium flux FluoZin2 fluorescence; actives lie on both sides; F/F0 rise rate, 10–20 s post-thallium. 3,700 tested, 23% active. shares compounds with KCC2 mod. AID 1715, 2009. normalized thallium flux at 10 µM;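 active = thallium flux slope more than 3 SD above or below the plate's solvent-only control mean, mostly below; inconclusive = the two repeat wells disagreed; inactive = no significant shift from solvent-only controls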
HEK293 Tl flux = thallium flux modulation in parental HEK cells, confirmation, counter-screen for KCC2 modulator project, cell-based, counterscreen 1. AID 1716, 2009. 3,700 tested, 46% active. thallium flux rate (normalised fluorescence) at 10 µM. shares compounds with KCC2 mod. HEK293 parental cells, thallium flux FluoZin2, ouabain; baseline-ratio fluorescence slope, 10–20 s after thallium;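 active = thallium flux rate significantly above the same plate's solvent-only control wells, beyond their mean plus 3 SD; inconclusive = the two replicate wells gave conflicting results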
KCC2 ouabain = KCC2 inhibitors and activators, ouabain retest, confirmation, HEK-KCC2 cells; shares compounds with KCC2 mod; HEK293-KCC2, thallium flux FluoZin2 fluorescence; bidirectional: low = inhibitor, high = activator; raw Tl+ flux slope (below DMSO = inhibition, above = activation) at 10 µM; 3,700 tested, 48% active; AID 1717, 2009;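 active = thallium flux slope beyond 3 SD from same-plate DMSO control mean in most replicates, usually higher, sometimes lower; inconclusive = repeat tests gave conflicting results; inactive = no significant difference from controls in most replicates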;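 also: slope of initial-normalized fluorescence between seconds 10 and 20 after thallium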
HEK293 Tl flux2 = native HEK Tl+ uptake effects, second counter-screen – HEK cells, counterscreen 2, counter-screen for KCC2 modulator project, confirmation. shares compounds with KCC2 mod. HEK293 parental, thallium flux FluoZin-2 fluorescence slope. thallium flux slope at 10 µM. 3,700 tested, 33% active. AID 1718, 2009;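 active = thallium flux slope above the same plate's solvent-control mean plus 3 SD in both duplicate wells; inconclusive = duplicate wells that disagreed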;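 also: run without ouabain in cells lacking the KCC2 cotransporter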
Hits are given with their value; n = inactive; u = inconclusive; x = no result given.

SMILES | hERG rescue | KCNQ1 act | KCNK3 inh | KCC2 mod | KCNQ1 inh | KCNK9 inh | KCC2 secondary | KCC2 bumet counter | KCC2 secondary2 | HEK293 Tl flux | KCC2 ouabain | HEK293 Tl flux2
CCC(Cc1ccccc1)n1c(=S)[nH]c2ccccc2c1=O (stereo not given) | n | n | n | 50.2 | n | n | 0.0192 | 0.15 | n | 0.0594 | 0.0876 | 0.0166
COc1ccc(C(=O)NC(=S)NCc2ccccc2)cc1 | n | n | n | -3 | n | n | n | 0.0077 | n | n | n | n
CCN(CC)CCSc1nc2ccccc2c(=S)n1-c1ccccc1 | n | n | x | 2.8 | n | n | n | n | n | n | n | n
NC(=O)COc1ccccc1/C=C1/SC(=O)N(CC(=O)N2CCc3ccccc3C2)C1=O | n | n | n | -3.4 | n | n | n | n | 0.023 | n | 0.016 | n
Nc1nonc1C(=O)NCCN=Cc1ccccc1O | n | n | n | -4.65 | n | n | u | u | n | n | n | n
Cc1[nH]nc2c1C(c1ccc(F)cc1)C(C#N)=C(N)O2 (stereo not given) | n | n | n | n | n | n | x | x | x | x | x | x
Cc1cc(C)c(S(=O)(=O)Nc2cccc3nsnc23)c(C)c1 | n | n | n | 23 | n | n | 0.018 | 0.074 | n | 0.041 | 0.074 | 0.019
C#CCOCCOCCOCCNc1nc(N2CCN(C(=O)Cn3cc(CC(C)O)nn3)CC2)nc(N2CCN(C(=O)[C@H](C)n3cc(CCC(=O)O)nn3)CC2)n1 (stereo not given in full) | x | x | n | x | x | x | x | x | x | x | x | x
COc1ccc(OC)c(S(=O)(=O)Nc2cnc3ccccc3c2)c1 | n | n | n | -5.6 | n | n | n | n | n | n | n | n
CCN(CC)Cc1c(O)ccc2c1O/C(=C\C=C\c1ccccc1)C2=O | n | n | n | n | n | n | x | x | x | x | x | x
Cc1ccc(COCCN2CCN(S(=O)(=O)c3ccc(C)cc3)CCC2=O)cc1 | n | n | n | n | n | n | x | x | x | x | x | x
CCCCCc1cc(=O)oc2c(C(CCN3CCCC3)c3ccc(N(C)C)cc3)c(OC)cc(OC)c12 (stereo not given) | n | n | n | n | n | n | x | x | x | x | x | x
COc1ccc(SC[C@H](CC(C)C)N2CCN(CCc3ccccc3)CCC2=O)cc1 | n | n | n | -4.64 | n | n | n | n | u | 0.0058 | 0.0133 | n
COc1cc(/C=C(\C#N)C(=O)Nc2cccc(C(=O)O)c2)ccc1OCc1ccc(F)cc1 | n | n | n | x | n | n | x | x | x | x | x | x
COc1ccc(C(=O)NC(=S)NNC(=O)c2ccc3ccccc3n2)cc1 | n | n | n | 57 | n | n | u | 0.072 | u | 0.067 | 0.063 | 0.042
COc1ccc(C=NN=C2c3ccccc3-c3ccccc32)cc1OC | x | x | n | x | x | x | x | x | x | x | x | x
COCCN(CCOC)C(=O)c1ccc(NS(=O)(=O)c2ccc3c(c2)OCCO3)cc1 | n | n | n | x | n | n | x | x | x | x | x | x
CSc1ccccc1NC(=O)COC(=O)CCc1ccccc1 | n | n | n | x | n | n | x | x | x | x | x | x
O=C(NC(=S)N1CCCC1)c1ccc(Cl)cc1 | n | n | n | x | n | n | x | x | x | x | x | x
CC(C)n1c(SCC(=O)Nc2ccccc2N2CCOCC2)nc2c1c(=O)n(C)c(=O)n2C | n | n | n | x | n | n | n | n | n | n | n | n
CCCCC(c1nnnn1CC1CCCO1)N1CCN(c2nc3ccccc3s2)CC1 (stereo not given) | n | n | n | -4.1 | n | n | n | n | 0.023 | u | 0.012 | n
CC(C)CCNC(=O)C1CCC(=O)N1CCc1ccccc1 (stereo not given) | n | n | n | x | n | n | x | x | x | x | x | x
O=C(NC(=S)N1CCc2ccccc21)c1ccc(Br)o1 | 12 | 81 | n | 65 | n | n | 0.063 | 0.086 | 0.09 | 0.098 | 0.09 | 0.11
Cc1ccn(CCC(=O)N2CCc3ccccc32)n1 | n | n | n | x | n | n | x | x | x | x | x | x
COC(=O)N/N=C1\CCCc2c(C)cc(C)cc21 | n | n | n | n | n | n | x | x | x | x | x | x
SMILES | hERG rescue | KCNQ1 act | KCNK3 inh | KCC2 mod | KCNQ1 inh | KCNK9 inh | KCC2 secondary | KCC2 bumet counter | KCC2 secondary2 | HEK293 Tl flux | KCC2 ouabain | HEK293 Tl flux2
COc1ccc(OC)c(C(=O)COC(=O)c2ccccc2O)c1 | n | n | n | x | n | n | n | n | n | n | 0.023 | u
CC(Cc1cccs1)NC(=S)Nc1ccc(Cl)c(Cl)c1 (stereo not given) | n | n | n | 6.7 | n | n | n | 0.0191 | n | 0.00843 | 0.0207 | u
O=C(CNC(=O)/C(=C\c1ccc(Br)cc1)NC(=O)c1ccccc1)OCc1ccccc1 | n | n | n | -6.1 | n | n | n | n | 0.021 | n | 0.012 | n
c1ccc(CSC2=NNC(c3ccccn3)S2)cc1 (stereo not given) | n | n | n | 28 | n | n | u | 0.026 | u | 0.015 | 0.025 | 0.018
O=S(=O)(NCC(c1ccco1)N1CCN(c2ccccc2)CC1)c1ccc(F)cc1 (stereo not given) | n | n | n | n | n | n | x | x | x | x | x | x
Cc1ccc2nc(COC(=O)c3cnccn3)cc(=O)n2c1 | x | x | n | x | x | x | x | x | x | x | x | x
O=c1c2cc(Br)ccc2[nH]c(=S)n1Cc1cccnc1 | n | n | n | 5.43 | n | n | u | 0.0246 | n | 0.0136 | n | 0.012
CC1CCN(C(=O)c2ccc(SCc3ccccc3F)c([N+](=O)[O-])c2)CC1 | n | n | n | -3.4 | n | n | n | n | 0.025 | n | u | n
O=C(NC(=S)Nc1ccccc1N1CCCC1)c1ccco1 | n | 12 | n | 134 | n | n | 0.042 | 0.11 | 0.056 | 0.072 | 0.068 | 0.062
